In one assay the test system is Bcap37. The assay is described as follows: Cytotoxicity against human Bcap37 cells after 48 hrs by MTT assay. Type of assay: functional, cell-based. The gist of the method:
(§1)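 Tumor cells in log phase in RPMI 1640 + 10% FBS, seeded at 3×10^4 cells mL-1 and incubated 24 h (37 °C, 5% CO2). Test samples added at pre-set concentrations (6 wells each), doxorubicin as reference; 48 h exposure. MTT (2.5 mg·mL-1 in PBS) added for 4 h, formazan dissolved in DMSO, A570 read.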

The next assay relates to HepG2. The assay is described as follows: Cytotoxicity against human HepG2 cells after 48 hrs by MTT assay. The class given is functional, cell-based. The gist of the method:
as §1
For orientation: Tetrazolium assays rely on reduction of a dye to a coloured formazan, in cell work by metabolically active cells.

Assay [1] in a line: Cytotoxicity against human PC3 cells after 48 hrs by MTT assay. The class given is functional, cell-based, PC-3. A digest of the protocol: as §1
Assay [2] is described as follows: Cytotoxicity against human MGC803 cells after 48 hrs by MTT assay. The class given is functional, cell-based, MGC-803. A digest of the protocol: as §1
The mark [3] stands for this setting: Homo sapiens, Bcap37, 48 h, read-out: IC50.
Where [4] appears, read: Homo sapiens, HepG2, 48 h, read-out: IC50.
Setting [5] is: Homo sapiens, PC-3, 48 h, read-out: IC50.
The mark [6] stands for this setting: Homo sapiens, MGC-803, 48 h, read-out: IC50.

With `CC1=NN(C(=O)CN2CCC(Cl)CC2)C(c2ccccc2O)C1` (configuration not stated), the IC50 came out at 28.6 µM with Bcap37 (setting [3]), 42.1 µM in the assay with HepG2 (setting [4]), 34.8 µM in assay [1] (setting [5]) and 30.3 µM in assay [2] (setting [6]).

As to `COc1cccc2c1C(=O)c1c(O)c3c(c(O)c1C2=O)C[C@@](O)(C(=O)CO)C[C@@H]3O[C@H]1C[C@H](N)[C@H](O)[C@H](C)O1` [DOXORUBICIN], the half-inhibitory concentration (IC50) in the assay with Bcap37 (setting [3]) turned out to be 1.12 µM; in the assay with HepG2 (setting [4]), 1.34 µM; in assay [1] (setting [5]) it was 0.87 µM.

Turning to `CC1=NN(C(=O)c2ccc(C)cc2)C(c2cc(Br)cc(Br)c2O)C1` (configuration not stated), the IC50 result in the assay on Bcap37 (bcap37) is “Not Active”; with HepG2 (hepg2), “Not Active”; in assay [1] (setting [5]), 41.2 µM; in assay [2] (setting [6]), 56.5 µM.

On to `CC1=NN(C(=O)/C=C/c2ccccc2)C(c2ccccc2O)C1` (configuration not stated), for which the IC50 entry was “Not Active” with Bcap37 (bcap37), 29 µM with HepG2 (setting [4]), 42 µM in assay [1] (setting [5]) and 39.6 µM in assay [2] (setting [6]).

Regarding `CCN(CC)CC(=O)N1N=C(C)CC1c1ccccc1O` (configuration not stated), the IC50 in the assay with Bcap37 (setting [3]) stood at 45.7 µM; in the assay on HepG2 (setting [4]), 51.6 µM; in assay [1] (setting [5]), 25.9 µM; in assay [2] (setting [6]), 39.8 µM.

Take `CC1=NN(S(=O)(=O)c2ccc([N+](=O)[O-])cc2)C(c2cc(Br)cc(Br)c2O)C1` (configuration not stated): the IC50 result in the assay with Bcap37 (bcap37) is “Not Active”; in the assay with HepG2 (hepg2), “Not Active”; in assay [1] (setting [5]), 50 µM; in assay [2] (setting [6]), 40.1 µM.

As for `CC1CCCN(CC(=O)N2N=C(c3cc4ccccc4oc3=O)CC2c2ccccc2)C1` (configuration not stated), the IC50 entry was “Not Active” in the assay with Bcap37 (bcap37), “Not Active” in the assay on HepG2 (hepg2), 28.3 µM in assay [1] (setting [5]) and “Not Active” in assay [2] (mgc-803).

Consider `CC1=NN(C(=O)CN2CCC(c3ccccc3)CC2)C(c2ccccc2O)C1` (configuration not stated), for which the IC50 was found to be 33.7 µM in the assay with Bcap37 (setting [3]), 23.3 µM in the assay on HepG2 (setting [4]), 20.4 µM in assay [1] (setting [5]) and 12.3 µM in assay [2] (setting [6]).

Consider `CC1=NN(C(=O)CCc2ccccc2)C(c2cc(Br)cc(Br)c2O)C1` (configuration not stated), for which the IC50 with Bcap37 (setting [3]) turned out to be 27.2 µM; in the assay with HepG2 (setting [4]), 9.17 µM; in assay [1] (setting [5]) it was 11.3 µM; in assay [2] (setting [6]), 17.1 µM.

Consider `CC1=NN(C(=O)CN2CCCC(C)C2)C(c2ccccc2O)C1` (configuration not stated), for which the IC50 in the assay with Bcap37 (setting [3]) worked out at 35.6 µM; with HepG2 (setting [4]), 17.9 µM; in assay [1] (setting [5]), 35.5 µM; in assay [2] (setting [6]) it was 42.9 µM.

Turning to `CC1=NN(C(=O)CN(CC(C)C)CC(C)C)C(c2ccccc2O)C1` (configuration not stated), the IC50 in the assay on Bcap37 (setting [3]) was determined as 40.5 µM; in the assay on HepG2 (setting [4]) it was 49.2 µM; in assay [1] (setting [5]), 32.2 µM; in assay [2] (setting [6]), 30 µM.

Consider `CC1=NN(S(=O)(=O)c2ccc(C)cc2)C(c2cc(Br)ccc2O)C1` (configuration not stated), for which the IC50 came to 36.8 µM with Bcap37 (setting [3]), 20.8 µM in the assay on HepG2 (setting [4]), 33.2 µM in assay [1] (setting [5]) and 30.7 µM in assay [2] (setting [6]).

Regarding `CN1CCN(CC(=O)N2N=C(c3cc4ccccc4oc3=O)CC2c2ccccc2)CC1` (configuration not stated), the IC50 with Bcap37 (setting [3]) was 16.9 µM; with HepG2 (setting [4]) it was 33.1 µM; in assay [1] (setting [5]), 25.8 µM; in assay [2] (setting [6]) it was 46.1 µM.

`CC1CC(C)CN(CC(=O)N2N=C(c3cc4ccccc4oc3=O)CC2c2ccccc2)C1` (configuration not stated): the IC50 result (in the assay on Bcap37 (bcap37); in the assay on HepG2 (hepg2); in assay [1] (pc-3); in assay [2] (mgc-803)) was “Not Active” each time.

As to `O=C(CN1CCCC1)N1N=C(c2cc3ccccc3oc2=O)CC1c1ccccc1` (configuration not stated), the IC50 entry with Bcap37 (bcap37) was “Not Active”; with HepG2 (setting [4]), 44.3 µM; in assay [1] (setting [5]), 50.2 µM; in assay [2] (mgc-803) it was “Not Active”.

For the molecule `CCN(CC)C1CCN(CC(=O)N2N=C(c3cc4ccccc4oc3=O)CC2c2ccccc2)CC1` (configuration not stated), the IC50 in the assay on Bcap37 (setting [3]) came out at 15.5 µM; with HepG2 (setting [4]), 19.3 µM; in assay [1] (setting [5]) it was 26.1 µM; in assay [2] (setting [6]), 32.4 µM.

As for `O=C(CNC1CC1)N1N=C(c2cc3ccccc3oc2=O)CC1c1ccccc1` (configuration not stated), the IC50 entry in the assay on Bcap37 (bcap37) is “Not Active”; in the assay on HepG2 (hepg2), “Not Active”; in assay [1] (setting [5]), 28.5 µM; in assay [2] (mgc-803), “Not Active”.

Consider `CC(C)(C)NCC(=O)N1N=C(c2cc3ccccc3oc2=O)CC1c1ccccc1` (configuration not stated), for which the IC50 was determined as 36.2 µM in the assay with Bcap37 (setting [3]), 31.4 µM with HepG2 (setting [4]), 16.4 µM in assay [1] (setting [5]) and 15.4 µM in assay [2] (setting [6]).

For the molecule `CC1=NN(C(=O)CN2CCSCC2)C(c2ccccc2O)C1` (configuration not stated), the IC50 in the assay with Bcap37 (setting [3]) is 20.6 µM; in the assay with HepG2 (setting [4]) it was 45.3 µM; in assay [1] (setting [5]) it was 29.2 µM; in assay [2] (setting [6]) it was 31.5 µM.

Consider `CC1=NN(C(=O)c2ccc(C)cc2)C(c2ccccc2O)C1` (configuration not stated), for which the IC50 in the assay with Bcap37 (setting [3]) worked out at 9.97 µM; in the assay with HepG2 (setting [4]), 11.3 µM; in assay [1] (setting [5]), 40.6 µM; in assay [2] (setting [6]), 26.3 µM.

As to `O=C(CNC1CCCCC1)N1N=C(c2cc3ccccc3oc2=O)CC1c1ccccc1` (configuration not stated), the IC50 in the assay on Bcap37 (setting [3]) was 38.3 µM; with HepG2 (setting [4]), 34.4 µM; in assay [1] (setting [5]) it was 48.5 µM; in assay [2] (setting [6]), 26.4 µM.

For the molecule `CC1=NN(C(=O)c2ccc([N+](=O)[O-])cc2)C(c2ccccc2O)C1` (configuration not stated), the IC50 in the assay on Bcap37 (setting [3]) is 45.2 µM; in the assay on HepG2 (setting [4]), 30.1 µM; in assay [1] (setting [5]), 36.6 µM; in assay [2] (setting [6]), 50 µM.

As to `Cc1ccc(C(=O)N2N=C(c3cc4ccccc4oc3=O)CC2c2ccccc2)cc1` (configuration not stated), the IC50 in the assay with Bcap37 (setting [3]) was 26.1 µM; in the assay on HepG2 (setting [4]), 52.3 µM; in assay [1] (setting [5]), 13.2 µM; in assay [2] (setting [6]) it was 31.3 µM.

Consider `CC1=NN(C(=O)COc2ccc(Cl)cc2)C(c2cc(Br)cc(Br)c2O)C1` (configuration not stated), for which the IC50 in the assay with Bcap37 (setting [3]) was 46.3 µM; with HepG2 (hepg2), “Not Active”; in assay [1] (setting [5]), 40.2 µM; in assay [2] (setting [6]), 50 µM.

Turning to `CC1=NN(C(=O)CN2CC(C)CC(C)C2)C(c2ccccc2O)C1` (configuration not stated), the IC50 amounted to 20.9 µM with Bcap37 (setting [3]), 51.9 µM in the assay with HepG2 (setting [4]), 36.4 µM in assay [1] (setting [5]) and 30.7 µM in assay [2] (setting [6]).

With `CC1=NN(C(=O)CCc2ccccc2)C(c2cc(Br)ccc2O)C1` (configuration not stated), the IC50 with Bcap37 (setting [3]) is 41.3 µM; with HepG2 (setting [4]), 17.9 µM; in assay [1] (setting [5]), 16.2 µM; in assay [2] (setting [6]) it was 21.2 µM.

For `CC1=NN(C(=O)CN(C(C)C)C(C)C)C(c2ccccc2O)C1` (configuration not stated), the IC50 was determined as 4.96 µM with Bcap37 (setting [3]), 15.1 µM with HepG2 (setting [4]), 32.3 µM in assay [1] (setting [5]) and 31.2 µM in assay [2] (setting [6]).

As to `CC(=O)Oc1ccccc1C1CC(C)=NN1C(=O)CN(C(C)C)C(C)C` (configuration not stated), the IC50 came out at 19.4 µM with Bcap37 (setting [3]), 34.1 µM in the assay with HepG2 (setting [4]), 24.5 µM in assay [1] (setting [5]) and 20.1 µM in assay [2] (setting [6]).

Consider `CC1=NN(C(=O)c2ccccc2Cl)C(c2ccccc2O)C1` (configuration not stated), for which the IC50 stood at 30.2 µM in the assay with Bcap37 (setting [3]), 25.2 µM in the assay on HepG2 (setting [4]), 42.5 µM in assay [1] (setting [5]) and 18.3 µM in assay [2] (setting [6]).

For `Cc1ccc(S(=O)(=O)N2N=C(c3cc4ccccc4oc3=O)CC2c2ccccc2)cc1` (configuration not stated), the IC50 is 30.3 µM with Bcap37 (setting [3]), “Not Active” in the assay on HepG2 (hepg2), 48.6 µM in assay [1] (setting [5]) and 50.2 µM in assay [2] (setting [6]).

For the molecule `CCC(=O)N1N=C(C)CC1c1cc(Br)ccc1O` (configuration not stated), the IC50 with Bcap37 (setting [3]) is 20.8 µM; in the assay with HepG2 (hepg2), “Not Active”; in assay [1] (setting [5]), 37.8 µM; in assay [2] (setting [6]) it was 50.3 µM.

In the case of `CC1=NN(C(=O)COc2ccc(Cl)cc2)C(c2cc(Br)ccc2O)C1` (configuration not stated), the IC50 was 36.8 µM with Bcap37 (setting [3]), “Not Active” with HepG2 (hepg2), 49 µM in assay [1] (setting [5]) and 23.6 µM in assay [2] (setting [6]).

A word on the IC50: it is the concentration that inhibits the measured activity by half.
